# PvdQ inh – P. aeruginosa PvdQ acylase inhibitors, primary screen, biochemical, fluorescence, plate reader and imaging, single point. PvdQ acylase [Pseudomonas aeruginosa LESB58]. purified PvdQ acylase. inhibition, % at 10 µM. 340,000 tested, 0.063% active. AID 488965, 2010; in the data active = inhibition above about 30%, passing the limit was not always enough;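 also: 0% = vehicle neutral wells and 100% = reference inhibitor wells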
# Glyco luc inh – increase of ERlucT glycosylation luciferase signal, primary screen, N-linked glycosylation inhibitor project, D54 ERlucT cells, luminescence, set 2. AID 588692, 2011. D54 ERlucT glycosylation luciferase reporter, 24 h; percent of 100 nM tunicamycin response. 360,000 tested, 0.23% active. reporter increase, % at 12.5 µM;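 active = mean luciferase reporter signal, scaled so untreated is 0 and the glycosylation-blocking control 100, at or above a set limit in every replicate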;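 also: luciferase carries N-glycosylation sites so blocking glycosylation raises the light; 0% = median of neutral control wells and 100% = median of 100 nM tunicamycin wells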
# T cruzi repl – inhibitors of intracellular T. cruzi growth, primary screen, luminescence, NIH3T3 host cells. T. cruzi beta-gal in NIH3T3, 90 h. inhibition, % (test concentration not listed). 300,000 tested, 1.4% active. AID 1885, 2009;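 active = mean inhibition across valid replicates above about 55%, limit read from the data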;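 also: signal also drops with host cell toxicity which is not excluded here; 0% = plate median of DMSO wells and 100% = zero luminescence signal; higher percent means less beta-gal luminescence so fewer parasites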
#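 compound dosing = single 50 nL compound addition per well in DMSO | material = NIH/3T3 host cells with β-galactosidase reporter T. cruzi | input = 5,000 host fibroblasts per well | timing = ≥90 h infection period, 3 h prior cell attachment | read-out basis = percent inhibition of parasite-derived β-gal signal | detection = GalScreen β-gal luminescence, detergent lysis, 60 min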
# CaV13 ICDI inh – Disruptors of the CACNA1D IQ motif to Ca2+-dependent inactivation inhibitor domain association, primary screening, Förster resonance energy transfer in intact living … | 340,000 tested, 0.098% active | HEK cells, CFP/YFP FRET ICDI-IQ, plate reader, 10 min; percent FRET-ratio fall versus neutral wells | inhibition, % at 12.3 µM | AID 743397;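 active = mean replicate inhibition of at least 30% and at least 1% of replicates passing that level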;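 also: 0% = median of the neutral control wells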
# HSF1 activator – HSF-1 activators, primary screen, NIH3T3-HGL cells, MG132 stress, luminescence, single point. NIH3T3-HGL HSF-1 luciferase reporter, 8 h; 100% = twice DMSO control signal. activation, % at 9 µM. 300,000 tested, 1.7% active;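 active = mean replicate activation of at least 50% with a set share of replicates each reaching 50%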;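 also: 0% = median of the neutral control wells and 100% = twice that signal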
# PfHsp90 yeast 2 – growth inhibition of PfHsp90-expressing yeast, primary screen, antimalarial PfHsp90 inhibitor project, S. cerevisiae, BacTiter-Glo luminescence, single point, set 2; BacTiter-Glo ATP, 48 h; yeast lacking PDR1 and PDR3 efflux regulators; inhibition, % at 9.4 µM; 310,000 tested, 0.32% active; AID 504621, 2011;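 active = every replicate shows inhibition above about 80%, whatever the replicate mean, limit read from the data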;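 also: 0% = DMSO neutral controls and 100% = 20 µM radicicol positive controls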
# Starred values were filed as active, the others as inactive; ? = inconclusive; nt = no result given. Rows were chosen to be rich in hits. Some 3% of all compounds tested hit in one or more screens of this group.
SMILES,PvdQ inh,Glyco luc inh,T cruzi repl,CaV13 ICDI inh,HSF1 activator,PfHsp90 yeast 2
CCCCN(C(=O)CCCc1nc2ccccc2c(=O)[nH]1)c1c(N)n(CC(C)C)c(=O)[nH]c1=O,-2.8,1.9,nt,-6.0,nt,nt
O=C(N[C@H](Cc1ccccc1)C(=O)O)[C@H]1O[C@@H](n2ccc(=O)[nH]c2=O)[C@H](O)[C@@H]1O,nt,nt,nt,-10.3,nt,nt
CCOC(=O)/C(=C\Nc1cccc(OCc2ccccc2)c1)NC(=O)c1ccccc1,nt,nt,nt,-12.4,nt,nt
CC(C)(C)n1nc(-c2ccc(Cl)cc2)c2c(N)ncnc21,-12.7,-8.3,47.8,nt,-35.5,60.4
Cc1ccc(C=Nc2ccccc2C(N)=O)o1,-15.0,0.3,-17.9,-3.0,60.1*,-4.3
CCOC(=O)C1=C(C(=O)OCC)C2N(Cc3ccc(C(F)(F)F)cc3)c3ccccc3[C@@]23C[C@@H](C(=O)OC)N(S(=O)(=O)c2ccccc2C)C3=N1 (stereo not given in full),nt,nt,nt,-4.6,nt,nt
O=C(CCN1C(=O)S/C(=C\C=C\c2ccccc2)C1=O)Nc1ccc(O)cc1,-9.7,11.3,-17.7,-1.9,100.3*,-24.0
c1ccc2[nH]c(NCc3ccc4c(c3)OCO4)nc2c1,-9.6,-4.9,-7.9,-6.3,54.9*,-3.4
CCCn1c(=O)n(C)c(=O)c2c(SCC(=O)NC34CC5CC(CC(C5)C3)C4)nc(CC(C)C)nc21,-6.9,-7.9,69.3*,-4.0,4.8,-29.5
CCOC(=O)C1=NN(C(=O)c2ccc(C)cc2)C(O)(c2ccc(Cl)cc2)C1 (stereo not given),-15.3,3.2,-0.8,-5.7,166.5*,-28.6
COc1ccc(OC)c2sc(N3CCc4ccccc4C3)nc12,-6.1,2.1,2.2,-6.5,127.8*,nt
CCOC(=O)N(C)[C@H]1C[C@H]2c3[nH]c4ccccc4c3CCN2C(=O)[C@H]1[C@H](C)O,nt,nt,nt,-5.5,nt,nt
Brc1ccc2[nH]c3c(N4CCc5ccccc5C4)ncnc3c2c1,nt,nt,47.1,nt,57.9*,nt
COc1cccc(CN(C(=O)Cc2c[nH]c3ccccc23)C(C(=O)NC2CCCCC2)c2cccs2)c1 (stereo not given),3.3,-6.2,54.8*,-3.2,8.9,0.7
CCOc1cccc2sc(N(CCCN(C)C)C(=O)c3ccc(S(=O)(=O)N(C)c4ccccc4)cc3)nc12,-10.0,-3.3,55.9*,-19.0,7.6,11.9
Cc1ccc(Nc2nc(N)nc(CSc3ncccn3)n2)cc1,6.7,-2.4,-4.9,-7.1,66.0*,-29.2
C=CCn1c(SCC(=O)NCCCC)nc2scc(-c3ccco3)c2c1=O,19.2,1.9,2.6,nt,10.0,-11.8
O=C(NCC#CCOCc1ccccc1)c1ccccc1,11.9,1.5,8.6,37.3*,-8.4,3.5
Cc1ccc(C(=O)NC(=S)Nc2cccnc2Cl)cc1,-17.6,-8.5,-3.8,-3.8,64.8*,-14.5
OC(CNCCC1C=Nc2ccccc21)Cn1c2ccc(Cl)cc2c2cc(Cl)ccc21 (stereo not given),6.4,-16.2,?,-2.0,8.8,105.3*
COC(=O)C1=C(C)N(Cc2ccccc2C(F)(F)F)C(=NCC2CC2)NC1CCc1ccccc1 (stereo not given),nt,nt,nt,-13.5,nt,nt
COc1cccc(/C=N/N2CCN(c3ccncc3S(=O)(=O)N3CCCCC3)CC2)c1,-1.0,2.2,65.7*,-4.2,4.8,15.0
O=C1C(Cl)=C(NC(=O)c2ccccc2)C(=O)C(Cl)=C1NC(=O)c1ccccc1,-13.3,-1.9,68.1*,-2.2,17.9,-7.8
C/C(CC1CC2=C(CC1(C)C)C(C)(C)CCC2)=N\NC(N)=S (stereo not given),7.2,0.8,55.7*,-5.4,-0.3,-17.6
COCCn1c(COc2ccc(C)cc2)nc2ccccc21,-9.5,-1.9,4.1,-6.8,45.9,10.0
SMILES,PvdQ inh,Glyco luc inh,T cruzi repl,CaV13 ICDI inh,HSF1 activator,PfHsp90 yeast 2
O=C(Nc1ncc(Cc2ccccc2)s1)c1cccs1,-8.3,-13.4,4.3,-7.3,54.7*,-11.0
Cc1ccc(C2c3c(C)nn(-c4ccc([N+](=O)[O-])cc4)c3N=C3C(=O)Nc4ccccc4N32)cc1 (stereo not given),nt,nt,64.9*,nt,-21.3,nt
CCCCCCCCN1C(=O)[C@@H](CC(=O)N2CCOCC2)C[C@@]2(C(=O)OC)C1=C[C@H](C1CCCC1)O[C@@H]2C,nt,nt,nt,-11.7,nt,nt
CCn1nc(C)cc1C(=O)Sc1cccc(Br)c1,-12.0,15.5,12.7,-4.6,-14.2,-1.0
O=C1NCCc2onc(-c3ccc(Br)cc3)c21,nt,-1.4,nt,-9.7,nt,nt
c1ccc(CN2CCC(Nc3ncnc4sccc34)CC2)cc1,11.5,0.3,25.0,0.6,-1.9,nt
C=CCN=C1NC(c2cccc(Cl)c2)C(C(=O)OC)=C(C)N1Cc1ccc(C(F)(F)F)cc1 (stereo not given),nt,nt,nt,-8.1,nt,nt
O=C1C=CC(n2cc(F)c(=O)[nH]c2=O)O1 (stereo not given),nt,1.0,nt,-6.1,nt,nt
COc1ccc(-c2csc(NC(=S)NC(=O)c3ccco3)n2)cc1,-9.4,1.8,0.0,-6.3,51.7*,nt
NCc1ccc(OCCCN2CCC(C(O)(C3=CCCC3)c3ccccc3)CC2)cc1 (stereo not given),nt,nt,nt,-10.6,nt,nt
O=C1c2ccccc2C(=O)N1CCc1csc(-c2cccc(F)c2)n1,0.9,-1.8,-4.8,-4.1,82.7*,nt
Cc1cccc(Cc2nnc(CCC(=O)N(C)CCc3ccccc3)o2)c1,-3.6,-1.3,-2.4,-20.9,64.2*,15.5
Cc1ccc(O)c(C(=O)c2cnc3c(c2)CN(C)C(=O)N3)c1,1.4,5.2,-61.2,nt,73.5*,20.9
Nc1c(Nc2ccccc2)c2ccccc2oc1=O,24.5,-0.5,-33.6,-5.6,87.8*,12.0
CC[N+]1=C(C)C(C)(C)c2cc(C)ccc21,-5.2,-3.8,57.3*,-6.6,-13.2,3.7
Cc1cc(C)cc(NC(=S)Nc2ccccn2)c1,-0.3,1.1,-1.1,nt,-4.0,-51.0
CC1CCN(C(=O)c2[nH]cnc2C(=O)N(C)CCO)CC1,nt,nt,nt,-3.7,nt,nt
CC(=O)NC(c1ccccc1)c1nc(-c2cccc(C#N)c2)cs1 (stereo not given),nt,-1.8,nt,-4.7,nt,nt
CCOC(=O)c1sc(NC(=O)c2cccs2)cc1C,-14.6,-10.7,19.8,-4.6,?,14.8
O=C(Cc1ccc(NC(=O)C2CCCN(C(=O)c3ccccc3)C2)cc1)Nc1cccc(C(=O)N2CCCCC2)c1 (stereo not given),nt,nt,nt,-3.7,nt,nt

# High-throughput results as filed in PubChem BioAssay.
